Data: article PMC5365239 (Chemical Science, 2016)

Experiments:
[1] = system: cellular GSH; assay: Cellular GSH concentration by LC-ESI-MS/MS after NEM alkylation; format: cell-based, human; details: OVCAR5, 20 μM BSO
Procedure, shortened: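 Adherent OVCAR5 cells held in RPMI-1640 with 20 μM BSO for 24 hours before HPG incorporation. Cellular GSH was alkylated with NEM and then quantified by LC-ESI-MS/MS.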

[2] = system: OVCAR5 cells; assay: MTS cytotoxicity assay after CuAAC reaction / GSH depletion; format: cell-based, human; details: low concentration (20 μM) BSO
Procedure, shortened: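 HPG-incorporated OVCAR5 cells were exposed 10 min to CuAAC reaction mixtures. They were then returned to RPMI-1640 for 24 hours before viability was read by MTS assay. For GSH depletion, cells were first held 24 hours in RPMI-1640 containing 20 μM BSO before HPG incorporation.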

[3] = Cu^I-ligand dissociation constant, competition assay with bicinchoninic acid; format: binding; details: read-out: Dissociation constant (KD) of Cu^I-ligand; BCA competition assay

Kd [3] [pM]	SMILES	Cellular GSH concentration ([1]; 24 h) [µM]	Reduction of the cellular GSH level ([1]; 24 hours) [%]	Cytotoxicity of GSH depletion (in words) [2]
–	CCCCS(=N)(=O)CCC(N)C(=O)O (stereo not shown) [BSO, buthionine sulfoximine]	4.9 ± 0.4	99.7	No cytotoxicity
31	N[C@@H](CCC(=O)N[C@@H](CS)C(=O)NCC(=O)O)C(=O)O [GSH, reduced glutathione]	–	–	–
